Data: ChEMBL document CHEMBL3244269, “Synthesis of carboxyarylindoles and benzofurans as nonsteroidal antiinflammatory agents” (J Med Chem, 1977)

Assays:
[1] = tested on: Rattus norvegicus; assay: Antiinflammatory activity in Wistar rat assessed as inhibition of carrageenan-induced paw edema at 200 mg/kg, po administered 30 mins prior challenge measured after 3 hrs relative to placebo-control; assay type: functional
How it was run: (§1)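 Fasted male Wistar rats, eight per group, dosed orally with 200 mg/kg as a saline-Tween 80 suspension (10 mL/kg), or placebo. After 30 min, 0.1 cm³ of 1% carrageenan in distilled water was injected into the left hind paw plantar surface. Paw volume was read by mercury displacement then and 3 h later. Mean volume increase was compared with placebo as percent inhibition.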

[2] = tested on: Rattus norvegicus; assay: Toxicity in carrageenan-induced Wistar rat assessed as increase in paw edema at 200 mg/kg, po administered 30 mins prior challenge measured after 3 hrs relative to placebo-control; assay type: organism-based; design: dose 200 mg/kg, route oral; details: in vivo; how it was run: as §1

Structure (SMILES) | inhibition in vivo at 200 mg/kg [1] | Activity [2]
CC(=O)Oc1ccccc1C(=O)O [ASPIRIN] | 65.3% | 
O=C(O)c1cc(-n2c(-c3ccccc3)cc3c2CCCC3)ccc1O | 64% | 
CCCCn1c(-c2ccc(O)c(C(=O)O)c2)cc2c1CCCC2 | 41% | 
COC(=O)c1cc(-c2cc3c(o2)CCCC3)ccc1O | 9.8% | Toxic
COC(=O)c1cc(-c2cc3c(n2-c2ccccc2)CCc2ccccc2-3)ccc1O | 21.7% | Toxic
O=C(O)c1cc(-n2c(-c3ccccc3)cc3c2CCc2ccccc2-3)ccc1O [FENDOSAL] | 64.2% | 
O=C(O)c1cc(-c2cc3c(n2-c2ccccc2)CCCC3)ccc1O | 25.8% | 
O=C(O)c1cc(-c2cc3c(n2-c2ccccc2)CCc2ccccc2-3)ccc1O | 37.5% | 
O=C(O)c1cc(-c2cc3c(o2)CCCC3)ccc1O | 21.5% | 
